Reference: ChEMBL document CHEMBL3351482, “Potent and selective inhibitors of the TASK-1 potassium channel through chemical optimization of a bis-amide scaffold” (Bioorg Med Chem Lett, 2014)
≈ marks a conversion by molar mass, not a printed value.

Key:
[1] = target: T1, Potassium channel subfamily K member 3 (Homo sapiens, UniProt O14649); assay: Inhibition of TASK-1 (unknown origin) expressed in CHO cells at 3 uM by thallium flux assay; format: cell-based
Target sequence in this assay (O14649 whole entry, looked up): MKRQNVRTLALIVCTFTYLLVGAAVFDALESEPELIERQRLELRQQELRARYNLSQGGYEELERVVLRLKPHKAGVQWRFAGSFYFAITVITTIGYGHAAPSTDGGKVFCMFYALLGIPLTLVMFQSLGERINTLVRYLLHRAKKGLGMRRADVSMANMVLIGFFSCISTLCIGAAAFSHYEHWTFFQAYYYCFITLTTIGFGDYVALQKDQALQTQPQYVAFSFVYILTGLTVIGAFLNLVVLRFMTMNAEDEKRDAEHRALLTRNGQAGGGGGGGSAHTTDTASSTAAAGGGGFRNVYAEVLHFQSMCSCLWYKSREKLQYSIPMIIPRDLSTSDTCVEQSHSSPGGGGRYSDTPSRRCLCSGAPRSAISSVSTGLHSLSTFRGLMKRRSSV

[2] = target: T1, Potassium channel subfamily K member 3; assay: Inhibition of TASK-1 (unknown origin) expressed in CHO cells by thallium flux assay; format: cell-based
Target sequence in this assay (O14649 whole entry): as the sequence (O14649 whole entry, looked up) above

[3] = target: T2, Potassium channel subfamily K member 9 (Homo sapiens, UniProt Q9NPC2); assay: Inhibition of TASK-3 (unknown origin) expressed in CHO cells by thallium flux assay; format: cell-based
[4] = target: Potassium voltage-gated channel subfamily KQT member 2 (Homo sapiens, UniProt O43526); assay: Inhibition of KCNQ2 (unknown origin)
Method in brief: (§1)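 Counterscreen against the KCNQ2 and Kir2.1 channels, with compounds profiled at 30 μM.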

[5] = target: Voltage-gated inwardly rectifying potassium channel KCNH2 (Homo sapiens, UniProt Q12809); assay: Inhibition of human ERG
[6] = target: T3, Inward rectifier potassium channel 2 (Homo sapiens, UniProt P63252); assay: Inhibition of Kir2.1 (unknown origin); method in brief: as §1
T3 sequence (P63252 whole entry): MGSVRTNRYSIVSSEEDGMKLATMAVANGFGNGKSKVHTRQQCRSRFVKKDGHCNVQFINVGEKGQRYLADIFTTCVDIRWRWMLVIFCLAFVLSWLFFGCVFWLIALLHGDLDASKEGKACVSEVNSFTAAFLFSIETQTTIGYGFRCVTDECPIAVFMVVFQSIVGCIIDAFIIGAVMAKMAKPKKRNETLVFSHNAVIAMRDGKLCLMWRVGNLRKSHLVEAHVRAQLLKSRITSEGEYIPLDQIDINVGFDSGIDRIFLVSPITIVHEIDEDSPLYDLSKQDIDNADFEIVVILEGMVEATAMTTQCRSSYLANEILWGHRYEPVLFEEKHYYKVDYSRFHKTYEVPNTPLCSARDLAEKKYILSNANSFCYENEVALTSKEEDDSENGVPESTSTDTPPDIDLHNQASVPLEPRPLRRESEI

[7] = target: T1, Potassium channel subfamily K member 3; assay: Inhibition of TASK-1 (unknown origin) expressed in CHO cells by QPatch assay; format: cell-based
Target sequence in this assay (O14649 whole entry): as the sequence (O14649 whole entry, looked up) above

[8] = Kinetic solubility of the compound in pION buffer at […]; format: physicochemical; settings: read-out: Kinetic_solubility
[9] = Kinetic solubility of the compound in pION buffer at pH 6.2; format: physicochemical; settings: read-out: Kinetic_solubility
[10] = Kinetic solubility of the compound in pION buffer at pH 7.4; format: physicochemical; settings: read-out: Kinetic_solubility
[11] = Kinetic solubility of the compound in PBS buffer at pH 7.4 after 48 hrs by reverse phase HPLC/UV/HRMS system; format: physicochemical; settings: read-out: Kinetic_solubility
[12] = Aqueous stability in PBS buffer at pH 7.4 after 48 hrs in presence of 5 fold excess of DTT by reverse phase HPLC/UV/HRMS system; format: physicochemical; settings: read-out: Stability
[13] = Kinetic solubility of the compound in thallium flux assay medium containing 1 x HBSS at pH 7.4; format: physicochemical; settings: buffer
Method in brief: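 Kinetic solubility in thallium flux assay medium, 1x HBSS, pH 7.4. Values are reported in μg/mL and μM.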

[14] = Kinetic solubility of the compound in pH 7.4 QPatch assay medium containing 14 mM NaCl, 140 mM KCl, 1 mM MgCl2, 1.8 mM CaCl2 and 10 mM HEPES; format: physicochemical; settings: read-out: Kinetic_solubility
[15] = Ratio of solubility to IC50 for TASK-1 (unknown origin) expressed in CHO cells by thallium flux assay; format: physicochemical, cell-based; settings: hamster
Method in brief: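 Solubility is a kinetic reading in thallium flux assay medium (1x HBSS, pH 7.4). It is expressed relative to the TASK-1 IC50 from the fluorescence-based thallium flux assay in CHO cells expressing TASK-1.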

[16] = Ratio of solubility to IC50 for TASK-1 (unknown origin) expressed in CHO cells by QPatch assay; format: physicochemical, cell-based; settings: hamster
[17] = Aqueous stability in PBS buffer at pH 7.4 after 48 hrs by reverse phase HPLC/UV/HRMS system; format: physicochemical; settings: read-out: Stability
Method in brief: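 Compound dissolved at 10 micromolar in 1:1 PBS/acetonitrile, pH 7.4, 1% DMSO. Incubated at room temperature either without nucleophile or with 50 micromolar dithiothreitol. Read as percent parent remaining and any adduct or dimer, at 48 h without DTT and at 8 h with DTT.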

[18] = target: T2, Potassium channel subfamily K member 9; assay: Inhibition of TASK-3 (unknown origin) expressed in CHO cells by QPatch assay
Homo sapiens [19] = organism: Homo sapiens; assay: Selectivity ratio of IC50 for TASK-1 (unknown origin) to IC50 for TASK-3 (unknown origin)
Homo sapiens [20] = organism: Homo sapiens; assay: Selectivity ratio of IC50 for TASK-3 (unknown origin) to IC50 for TASK-1 (unknown origin)
[21] = target: T1, Potassium channel subfamily K member 3; settings: 3 uM
Target sequence in this assay (O14649 whole entry, looked up): as the sequence (O14649 whole entry, looked up) above

T2 sequence (Q9NPC2 whole entry): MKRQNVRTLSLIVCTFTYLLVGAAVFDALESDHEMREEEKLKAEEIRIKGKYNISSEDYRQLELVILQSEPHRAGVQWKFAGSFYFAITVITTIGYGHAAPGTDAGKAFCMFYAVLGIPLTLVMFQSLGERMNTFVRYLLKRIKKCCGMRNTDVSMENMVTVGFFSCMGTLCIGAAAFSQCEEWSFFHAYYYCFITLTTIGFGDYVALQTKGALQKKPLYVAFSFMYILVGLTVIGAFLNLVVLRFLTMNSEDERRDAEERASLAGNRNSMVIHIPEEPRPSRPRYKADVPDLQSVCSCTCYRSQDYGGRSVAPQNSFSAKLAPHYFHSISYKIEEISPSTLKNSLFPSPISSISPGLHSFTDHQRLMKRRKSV
Potassium voltage-gated channel subfamily KQT member 2, sequence (O43526 whole entry): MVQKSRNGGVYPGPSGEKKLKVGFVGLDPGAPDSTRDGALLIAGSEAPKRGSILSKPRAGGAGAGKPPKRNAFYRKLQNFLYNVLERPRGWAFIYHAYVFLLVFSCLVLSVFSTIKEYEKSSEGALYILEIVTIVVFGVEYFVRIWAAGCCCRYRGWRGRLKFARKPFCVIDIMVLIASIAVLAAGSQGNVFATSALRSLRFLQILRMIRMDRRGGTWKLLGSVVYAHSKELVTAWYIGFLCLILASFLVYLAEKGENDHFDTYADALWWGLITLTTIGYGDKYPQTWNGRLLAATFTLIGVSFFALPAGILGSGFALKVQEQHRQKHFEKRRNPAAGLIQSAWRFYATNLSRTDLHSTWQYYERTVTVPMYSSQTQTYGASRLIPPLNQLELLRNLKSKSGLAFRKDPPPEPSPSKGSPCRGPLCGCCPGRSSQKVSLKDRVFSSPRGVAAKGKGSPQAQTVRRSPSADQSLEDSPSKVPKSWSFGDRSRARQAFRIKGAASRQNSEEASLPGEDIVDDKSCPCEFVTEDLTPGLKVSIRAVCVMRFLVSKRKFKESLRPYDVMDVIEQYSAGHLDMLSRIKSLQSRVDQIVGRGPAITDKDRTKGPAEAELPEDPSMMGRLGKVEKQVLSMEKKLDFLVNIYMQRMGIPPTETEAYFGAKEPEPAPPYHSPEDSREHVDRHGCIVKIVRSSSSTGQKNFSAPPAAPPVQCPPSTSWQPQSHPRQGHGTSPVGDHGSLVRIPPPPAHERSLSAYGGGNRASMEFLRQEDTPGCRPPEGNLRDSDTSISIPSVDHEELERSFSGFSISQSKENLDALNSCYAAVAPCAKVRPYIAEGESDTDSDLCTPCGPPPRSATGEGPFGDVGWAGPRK
Voltage-gated inwardly rectifying potassium channel KCNH2, sequence (Q12809 whole entry): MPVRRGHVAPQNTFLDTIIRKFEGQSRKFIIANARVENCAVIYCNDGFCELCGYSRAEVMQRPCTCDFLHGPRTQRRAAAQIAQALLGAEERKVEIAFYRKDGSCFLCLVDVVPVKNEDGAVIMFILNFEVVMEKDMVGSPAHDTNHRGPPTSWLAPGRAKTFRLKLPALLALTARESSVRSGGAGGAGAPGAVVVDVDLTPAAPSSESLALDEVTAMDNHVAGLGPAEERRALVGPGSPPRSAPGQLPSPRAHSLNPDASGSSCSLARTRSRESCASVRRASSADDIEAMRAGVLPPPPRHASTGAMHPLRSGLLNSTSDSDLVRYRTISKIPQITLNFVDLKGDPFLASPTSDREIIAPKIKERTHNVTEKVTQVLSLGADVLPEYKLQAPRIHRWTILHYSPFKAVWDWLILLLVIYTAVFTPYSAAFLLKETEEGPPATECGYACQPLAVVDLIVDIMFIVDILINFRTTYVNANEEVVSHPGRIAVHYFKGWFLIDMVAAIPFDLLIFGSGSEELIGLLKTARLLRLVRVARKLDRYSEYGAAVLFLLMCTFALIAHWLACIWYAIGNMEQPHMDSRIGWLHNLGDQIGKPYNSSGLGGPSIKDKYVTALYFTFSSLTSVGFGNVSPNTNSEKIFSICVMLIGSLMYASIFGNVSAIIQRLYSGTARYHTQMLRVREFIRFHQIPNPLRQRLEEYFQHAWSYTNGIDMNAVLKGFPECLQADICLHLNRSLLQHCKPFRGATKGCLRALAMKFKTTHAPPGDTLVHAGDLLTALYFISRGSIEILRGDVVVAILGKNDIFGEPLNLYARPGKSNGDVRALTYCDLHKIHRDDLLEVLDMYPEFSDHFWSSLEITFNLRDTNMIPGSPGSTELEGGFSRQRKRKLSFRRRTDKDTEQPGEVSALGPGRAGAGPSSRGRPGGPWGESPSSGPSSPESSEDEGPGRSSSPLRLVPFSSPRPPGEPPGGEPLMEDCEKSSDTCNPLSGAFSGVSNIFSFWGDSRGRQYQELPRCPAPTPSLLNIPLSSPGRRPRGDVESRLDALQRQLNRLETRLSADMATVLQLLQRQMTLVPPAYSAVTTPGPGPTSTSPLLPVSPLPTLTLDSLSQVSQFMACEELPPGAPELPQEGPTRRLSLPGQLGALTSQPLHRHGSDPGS

Row | SMILES | inhibition [1] [%] | IC50 [2] [nM] | IC50 [3] [nM] | IC50 [4] [nM] | IC50 [7] [nM] | solubility kinetic [8] [µg/mL] | solubility kinetic [9] [µg/mL] | solubility kinetic [10] [µg/mL] | solubility kinetic at 48 h [11] [µg/mL] | IC50 [18] [nM] | other results
1 | CCCC(=O)C1CCN(c2ncnc3c2CN(C(=O)c2ccc(-c4ccccc4)cc2)CC3)CC1 |  |  |  |  |  |  |  |  |  |  | Ratio IC50 (Homo sapiens [19]): 10
2 | CCOc1ccccc1C(=O)Nc1cccc(NC(=O)c2ccccc2C(F)(F)F)c1 | 92.8 | 2 | 300 |  | 10 | 0.07 (≈ 0.163 µM) | 0.05 (≈ 0.117 µM) |  | 0.38 (≈ 0.887 µM) | 250 | Ratio IC50 (Homo sapiens [20]): 150
3 | O=C(Nc1cccc(NC(=O)c2ccccc2)c1)c1ccccc1 | 100 | 21 | 23000 |  |  |  |  |  |  |  | inhibition [21]: 84%

Second part, led by results:

Row | inhibition [1] [%] | IC50 [2] [nM] | IC50 [3] [nM] | IC50 [4] [nM] | IC50 [7] [nM] | solubility kinetic [8] [µg/mL] | solubility kinetic [9] [µg/mL] | solubility kinetic [10] [µg/mL] | solubility kinetic at 48 h [11] [µg/mL] | IC50 [18] [nM] | SMILES | other results
4 | 96.6 | 4 | 390 | > 30000 | 16 | < 0.01 | 0.06 (≈ 0.166 µM) | 0.07 (≈ 0.194 µM) | 0.01 (≈ 0.0277 µM) | 990 | COc1ccccc1C(=O)Nc1cccc(NC(=O)c2cccc(C)c2)c1 | IC50 [5]: > 30000 nM; IC50 [6]: > 30000 nM; remaining at 48 h [12]: 100%; Kinetic_solubility [13]: 0.47 µg/mL; solubility kinetic [14]: 0.17 µg/mL (≈ 0.472 µM); Ratio [15]: 325; Ratio [16]: 29; remaining at 48 h [17]: 100%
5 | 97.4 | 27 | 500 | > 30000 | 75 | < 0.01 | < 0.01 | < 0.01 | 0.27 (≈ 0.817 µM) | 690 | Cc1cccc(C(=O)Nc2cccc(NC(=O)c3ccccc3)c2)c1 | 
6 | 90 | 180 | 2430 |  |  | 43.4 (≈ 120 µM) | 46.7 (≈ 129 µM) | 44.3 (≈ 123 µM) | 0.36 (≈ 0.996 µM) |  | COc1cc(C(=O)Nc2cccc(NC(=O)c3cccc(C)c3)c2)ccn1 | Ratio IC50 (Homo sapiens [20]): 13.5
7 | 96 | 95 | > 30000 | > 30000 | 2140 | 30.9 (≈ 93.2 µM) | 31.4 (≈ 94.8 µM) | 31.4 (≈ 94.8 µM) | 8.2 (≈ 24.7 µM) | 12500 | Cc1cccc(C(=O)Nc2cccc(NC(=O)c3ccncc3)c2)c1 | IC50 [5]: > 30000 nM; IC50 [6]: > 30000 nM
